Experimental data of several laboratories.
Observed: cell growth or viability

O=C(Nc1cnn2ccc(N3CCC[C@@H]3c3cc(F)ccc3F)nc12)N1CC[C@H](O)C1  IC50 (KM12; ATP luminescence; 72 h): > 50 µM
CNC(=O)c1cc(Oc2ccc(NC(=O)Nc3ccc(Cl)c(C(F)(F)F)c3)cc2)ccn1  viability (WM 266-4; MTT; 100 µM; 48 h): 33.9%
CN1C(=O)/C(=N\NC(=O)c2cc3ccccc3[nH]2)c2cc(Cl)ccc21  inhibition (ZR75; 30 µM): 81.8%
Cc1cc(C)n(C(=S)[S][Au][PH](CCCCCC[PH]([Au][S]C(=S)n2nc(C)cc2C)(c2ccccc2)c2ccccc2)(c2ccccc2)c2ccccc2)n1  GI50 (KM12): 0.386 µM
O=C(N/N=C1\C(=O)N(c2ccccc2)c2ccccc21)c1cc2ccccc2[nH]1  inhibition (ZR75; 30 µM): 92.2%
NC(=S)NN=C(CS(=O)(=O)c1ccccc1)c1ccc(F)cc1  viability (WM 266-4; MTT; 0.4 µM; 48 h): 58%
O=C1Nc2ccccc2/C1=N/NC(=O)c1cc2ccccc2[nH]1  inhibition (ZR75; 30 µM): 57.7%
COc1ccc(C2=Nn3c(NN=C4C(=O)Nc5ccc(OC)cc54)nnc3SC2)cc1  inhibition (SR; SRB; 10 µM): 36%
C=CC(=O)N1CCC[C@@H](n2nc(-c3ccc(Oc4ccccc4)cc3)c3c(N)ncnc32)C1  GI50 (JeKo-1; ATP luminescence; 72 h): 20.1 µM
COc1ccc2c(c1)C(=NNc1nc(-c3ccc(OC)c(OC)c3)nc3ccccc13)C(=O)N2  inhibition (ZR75; 30 µM): 23.1%
COc1ccc2c(c1)/C(=N/NC(=O)c1cc3ccccc3[nH]1)C(=O)N2C  inhibition (ZR75; 30 µM): 82.5%
Cc1ccc(C(CS(=O)(=O)c2ccccc2)=NNc2nc(-c3ccc(OCCCCOc4ccc(-c5csc(NN=C(CS(=O)(=O)c6ccccc6)c6ccc(C)cc6)n5)cc4)cc3)cs2)cc1  viability (WM 266-4; MTT; 25 µM; 48 h): 48.8%
COc1ccc2c(c1)C(=NNc1ncnc3cc(OC)c(OC)cc13)C(=O)N2  inhibition (ZR75; 10 µM): 32%
Cc1ccc(C(CS(=O)(=O)c2ccccc2)=NNc2nc(C)c(N=Nc3cccc(C)c3)s2)cc1  viability (WM 266-4; MTT; 100 µM; 48 h): 32.8%
COc1cccc(Oc2ccccc2NC(=O)CNC(=O)c2cccc3ccccc23)c1  GI50 (KM12; SRB; 48 h): 0.191 µM
Cn1c(=O)c(NN=C2C(=O)Nc3ccc(Br)cc32)nc2ccccc21  inhibition (ZR75; 30 µM): 62.1%
O=C(Nc1ccc(C(F)(F)F)cc1)Nc1cccc(C(=O)Nc2ccc3[nH]ncc3c2)c1  IC50 (KM12; ATP luminescence; 72 h): 33.5 µM
COc1ccc2c(c1)C(=NNc1nc3ccccc3n(C)c1=O)C(=O)N2  inhibition (ZR75; 30 µM): 76%
CCN(CC)CCNC(=O)c1c(C)[nH]c(/C=C2\C(=O)Nc3ccc(F)cc32)c1C  inhibition (ZR75; 30 µM): 90.7%
Cc1ccc(C(CS(=O)(=O)c2ccccc2)=NN=C2N=C(c3ccc(Br)cc3)CS2)cc1  viability (WM 266-4; MTT; 0.4 µM; 48 h): 63.8%
COc1cc2ncnc(NN=C3C(=O)Nc4ccc(C)cc43)c2cc1OC  inhibition (ZR75; 30 µM): 40.4%
O=C1Nc2ccc(Br)cc2/C1=N/NC(=O)c1cc2ccccc2[nH]1  inhibition (ZR75; 30 µM): 58.9%
Cn1c(=O)c(NN=C2C(=O)Nc3ccccc32)nc2ccccc21  inhibition (ZR75; 30 µM): 52.1%
Cc1ccc(C(CS(=O)(=O)c2ccccc2)=NNC2=NC(=O)C(=NNc3ccccc3)S2)cc1  viability (WM 266-4; MTT; 6.3 µM; 48 h): 48.2%
COc1cc2ncnc(NN=C3C(=O)Nc4ccccc43)c2cc1OC  inhibition (ZR75; 30 µM): 50.4%
O=C(Cc1ccc(C(F)(F)F)cc1)Nc1cccc(C(=O)Nc2ccc3[nH]ncc3c2)c1  IC50 (KM12; ATP luminescence; 72 h): 48.4 µM
Cn1c(=O)c(NN=C2C(=O)Nc3ccc(F)cc32)nc2ccccc21  inhibition (ZR75; 30 µM): 22.6%
CC(C)(C)c1nc(-c2cccc(NS(=O)(=O)c3c(F)cccc3F)c2F)c(-c2ccnc(N)n2)s1  viability (WM 266-4; MTT; 100 µM; 48 h): 38.1%
